In the library only some 3.8% were active in any assay of this set; here they are far more common.
hERG protect = hERG rescue from dofetilide block, primary screen, cell-based, CHO-hERG, FluxOR thallium flux, dofetilide IC70 | Voltage-gated inwardly rectifying potassium channel KCNH2 (Homo sapiens), Q12809 | dofetilide IC70 present | activation (rescue from dofetilide block), less the hit threshold, % at 10 µM | 310,000 tested, 0.51% active;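 active = activation above the mean of controls blocked by dofetilide plus 5 SD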;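 also: thallium influx through hERG after potassium depolarization seen as dye fluorescence rise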
KCNK9 inh = KCNK9 potassium channel inhibitors, primary screen, HEK293 cells, thallium flux; 310,000 tested, 1.2% active; Potassium channel subfamily K member 9 (Homo sapiens), Q9NPC2; B-score at 10 µM; FluxOR thallium flux fluorescence; active compounds read low;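 active = ratio B-score over 3 SD below the library mean, with starting fluorescence within 5 SD of its mean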;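 also: negative B-score means less thallium flux so channel inhibition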
KCNQ1 block = inhibitors of human KCNQ1 channel, primary screen, cell-based, thallium flux, high-throughput. CHO-K1 KCNQ1, FluxOR thallium flux fluorescence; active compounds read high. B-score at 10 µM. 310,000 tested, 1.3% active;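 active = compounds whose thallium flux B-score, printed positive for inhibition, exceeds three library SD while starting fluorescence stays within three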;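 also: channel opened by potassium depolarization with thallium stimulus after 20 min compound exposure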
Kir21 block = inhibitors of mouse Kir2.1 inward-rectifier potassium channel | HEK293-Kir2.1, FluxOR thallium flux fluorescence; active compounds read low | B-score at 10 µM | 310,000 tested, 0.85% active;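 active = fluorescence ratio B-score at or below minus 3 SD of library scores, with starting-brightness B-score within 2 SD, cut at about -4.2 in these data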;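 also: channel flux triggered by added potassium and thallium sulfate stimulus; B-score of peak minus minimum fluorescence over baseline after thallium stimulus; more negative B-score means stronger Kir2.1 block with less thallium influx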
KCNQ1 pot = potentiators or activators of KCNQ1 channel, primary screen, cell-based, thallium flux, high-throughput; 310,000 tested, 0.35% active; CHO-K1 KCNQ1, thallium flux FluxOR fluorescence; active compounds read high; B-score at 10 µM; Potassium voltage-gated channel subfamily KQT member 1 (Homo sapiens), P51787;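 active = fluorescence ratio B-score, a plate-corrected score, at least three library SD, with initial intensity B-score within 5 SD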
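System: Stable KCNQ1 CHO-K1 line | Incubation: 90 min dye loading and 20 min compound exposure, both at room temperature | Measure: Ratio B score | Medium: Assay buffer for compound exposure, DMSO matched across wells | Compound dosing: Single-concentration screen | Probe or stimulus: K+/Tl+ depolarizing stimulus | Measured by: Kinetic FluxOR fluorescence, 10 s baseline plus 110 s post-stimulus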
KCNK3 block = human KCNK3 channel inhibitors, primary screen, CHO cells, FluxOR thallium flux, B-score | FluxOR fluorescence; active compounds read low | Potassium channel subfamily K member 3 (Homo sapiens), O14649 | B-score at 10 µM | 340,000 tested, 0.84% active;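 active = B-score under library mean minus 4 SD, starting fluorescence ratio at most library mean plus 5 SD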;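 also: more negative B-score means stronger inhibition of thallium flux through KCNK3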
KCNQ1 block val = KCNQ1 potassium channel inhibitors, confirmation, cell-based, Tl flux, duplicate; AID 588353, 2011; 1,600 tested, 93% active; inhibition, % at 10 µM; KCNQ1 cell line, FluxOR thallium flux fluorescence; shares compounds with KCNQ1 block;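 active = primary screen active, with duplicate mean exceeding buffer control mean plus 3 SD of buffer wells, cut at about 28% in these data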;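 also: 0% = buffer control ratio and 100% = XE991 inhibitor control ratio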
CHO KCNQ1 ctr = thallium flux effects in parental CHO cells, counter-screen for KCNQ1 inhibitor project, cell-based, Tl flux. fluorescence ratio (Tl flux) at 10 µM. parental CHO-K1, FluxOR thallium flux fluorescence ratio; active compounds read low; zero means no signal rise above baseline. AID 588366, 2011. 1,600 tested, 21% active. shares compounds with KCNQ1 block;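 active = mean of duplicate thallium-flux fluorescence ratios in parental host cells more than 5 SD below the buffer control mean, cut at about 0.38 in these data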;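 also: ratio is peak minus minimum fluorescence divided by baseline fluorescence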
KCNQ1 APC inh = KCNQ1 channel inhibitors, confirmation, orthogonal assay, cell-based, automated electrophysiology; shares compounds with KCNQ1 block; calls only at 10 µM; KCNQ1-CHO cells, automated patch clamp current; AID 624120, 2012; 490 tested, 20% active;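 active = KCNQ1 current drop exceeding 3 SD of negative control wells, seen in both duplicate runs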;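 also: steady state current during a 2 s step from -80 to +40 mV; negative values mean current inhibition and positive values mean potentiation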
KCNQ2 inh = KCNQ2 channel inhibition, selectivity assay for KCNQ1 inhibitor project, cell-based; shares compounds with KCNQ1 block; KCNQ2 cells, FluxOR thallium flux fluorescence; inhibition, % at 10 µM; 1,600 tested, 71% active; AID 651746, 2012;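 active = mean percent inhibition of the KCNQ2 thallium signal more than 5 SD above the buffer-only control wells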;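 also: KCNQ2 expressed in CHO cells; 0% = buffer control wells and 100% = XE-991 inhibitor control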
Target sequence (O88943 whole entry, looked up): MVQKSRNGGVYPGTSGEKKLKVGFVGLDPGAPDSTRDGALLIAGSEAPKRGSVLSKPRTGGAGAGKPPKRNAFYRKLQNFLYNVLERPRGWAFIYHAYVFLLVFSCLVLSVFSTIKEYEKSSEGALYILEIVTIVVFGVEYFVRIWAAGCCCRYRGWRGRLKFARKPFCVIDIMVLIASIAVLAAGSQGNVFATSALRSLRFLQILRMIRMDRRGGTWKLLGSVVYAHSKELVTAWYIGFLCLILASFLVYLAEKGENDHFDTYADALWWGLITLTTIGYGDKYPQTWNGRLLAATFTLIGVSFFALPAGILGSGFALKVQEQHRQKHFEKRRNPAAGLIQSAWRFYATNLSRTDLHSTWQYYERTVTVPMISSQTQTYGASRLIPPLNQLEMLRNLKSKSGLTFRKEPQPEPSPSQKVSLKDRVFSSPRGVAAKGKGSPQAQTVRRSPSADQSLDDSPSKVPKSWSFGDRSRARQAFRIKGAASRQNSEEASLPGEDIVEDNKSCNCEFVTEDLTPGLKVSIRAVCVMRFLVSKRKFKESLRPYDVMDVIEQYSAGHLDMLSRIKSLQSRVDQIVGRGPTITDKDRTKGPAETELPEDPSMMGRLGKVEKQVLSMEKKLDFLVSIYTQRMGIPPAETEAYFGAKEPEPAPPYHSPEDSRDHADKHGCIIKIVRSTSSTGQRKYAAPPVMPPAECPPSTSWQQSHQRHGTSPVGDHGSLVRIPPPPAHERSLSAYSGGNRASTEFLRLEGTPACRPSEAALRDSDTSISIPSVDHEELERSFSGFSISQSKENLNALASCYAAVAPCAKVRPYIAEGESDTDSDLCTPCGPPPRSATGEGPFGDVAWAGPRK
KCNQ1-KCNE1 inh = KCNQ1/KCNE1 channel inhibition, selectivity assay for KCNQ1 inhibitor project, CHO-K1 cells, thallium flux, FluxOR | shares compounds with KCNQ1 block | FluxOR thallium flux fluorescence | inhibition, % at 10 µM | 1,600 tested, 77% active;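 active = mean percent inhibition of duplicate wells above the buffer-only control mean plus 3 SD of those controls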;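 also: 0% = buffer only wells and 100% = XE-991 inhibitor control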
* marks the source's active call; other numbers are inactive results; i = inactive; . = no result shown; + = active, no number.

SMILES	hERG protect	KCNK9 inh	KCNQ1 block	Kir21 block	KCNQ1 pot	KCNK3 block	KCNQ1 block val	CHO KCNQ1 ctr	KCNQ2 inh	KCNQ1-KCNE1 inh	others
Cc1ccc(NC(=O)c2cccs2)cc1NC(=O)c1ccccc1Cl	-4	i	i	0.54	i	i	.	.	.	.
COc1ccc(N2CCc3c(C)nc4c(OC)cc(OC)cc4c32)cc1	-32	i	6*	-4.7*	i	-10*	0	0.51	i	i
Cc1nc2ccc(Br)cc2c(-c2ccccc2)c1C(=O)O	-17	i	6*	-1.4	i	i	0	0.49	96%*	i
Brc1cccc(C=Nc2cccc3ncccc23)c1	-11	i	i	0.78	i	i	.	.	.	.
Cc1cccc(C)c1-c1ccc(CN2C(CC(C)C)C(=O)N(Cc3cn(CCO)nn3)CCS2(=O)=O)cc1 (centres undefined)	.	.	.	.	.	i	.	.	.	.
O=C1/C(=C\c2cc([N+](=O)[O-])ccc2O)SC(=S)N1Cc1ccc(Cl)cc1	-31	i	17*	-12	i	i	165*	0.22*	i	i
CC(=O)Nc1sc2c(c1C#N)CCC(C)C2 (centres undefined)	-6	i	i	2	i	i	.	.	.	.
CC(=O)N/N=c1\sc2ccccc2n1C	-13	i	i	-0.55	i	i	.	.	.	.
O=C(Nc1nc(-c2cccs2)c(C(=O)C(F)(F)F)s1)c1ccccc1	-12	i	7*	2.5	i	i	25*	0.48	i	i
COc1cc(/C=N\NC(=O)c2ccc(-c3ccccc3)cc2)ccc1OCC(N)=O	-9	i	i	0.24	i	i	.	.	.	.
O=c1c2c3c(sc2nc(NCCO)n1CCc1ccccc1)CCCCC3	-14	i	6*	-0.02	i	i	67*	0.45	92%*	100%*
COc1ccc(C)cc1Nc1n[n+](-c2ccccc2)c(-c2ccc(N(C)C)cc2)s1	-34	-7.2*	15*	-1.1	i	i	+	0.22*	i	i
O=S(=O)(c1cccc(NC(=S)Nc2ccc(Br)cc2Cl)c1)N1CCOCC1	-10	i	9*	-1	i	i	0	0.56	i	i
COc1ccc(OC)c(C(=O)NC(CC(N)=O)c2ccc(N3CCN(c4ccccc4)CC3)c([N+](=O)[O-])c2)c1 (centres undefined)	-4	i	i	-0.95	i	i	.	.	.	.
CC(C)N(Cc1ccccc1)C(=S)Nc1cccnc1	0	i	i	0.02	i	i	.	.	.	.
C/C(=N/OC(=O)c1ccc(C)cc1)c1cccs1	-7	i	i	0.91	i	i	.	.	.	.
CC1CCN(c2oc(Cc3cccc4ccccc34)nc2C#N)CC1	-8	i	8*	-0.01	i	i	99*	0.39	101%*	112%*
CSc1nsc(/C=C/Nc2ccc(C)cc2)c1C#N	-10	i	7*	-0.31	i	i	0	0.51	i	57%*
O=C(CC1C(=O)N(c2ccccc2)C(=S)N1c1ccccc1)c1ccc(Br)cc1 (centres undefined)	-15	i	6*	-1.9	i	i	65*	0.44	97%*	68%*
Cc1ccc(S(=O)(=O)c2ccc(Oc3cccc(C)c3)cc2)cc1	-16	i	8*	0.41	i	i	112*	0.41	108%*	114%*	KCNQ1 APC inh=i
Cc1noc(C)c1CSCC(=O)Nc1cc(Cl)ccc1N1CCCCC1	-13	i	8*	-0.96	i	i	125*	0.38*	121%*	174%*
Cc1ccc(CNC(=O)CCCn2nc(C)c3c(C)n(-c4ccccc4)nc3c2=O)cc1	-10	i	i	-1.1	i	i	.	.	.	.
Cc1ccccc1-c1cccc([C@@H]2C[C@H]3[C@H](CON3C)CN2Cc2ccccc2)c1	.	.	.	.	.	i	.	.	.	.
O=c1cc(CN2CCc3ccccc32)c2ccc(O)cc2o1	-6	i	i	2.3	i	i	.	.	.	.
COc1cc(C(=O)OC2CCOC2=O)cc(Cl)c1OC (centres undefined)	-5	i	i	0.8	i	i	.	.	.	.
O=S(=O)(Nc1ccc(-n2cccc2)cc1)c1ccc(Cl)c(Cl)c1	-13	i	10*	0.36	i	i	106*	0.42	117%*	162%*	KCNQ1 APC inh=i
CC(=O)Nc1cccc(-c2csc(Nc3cc(C)ccn3)n2)c1	-17	i	6*	2.6	i	i	70*	0.51	90%*	38%*
COc1ccc(C(=O)Nc2cc(C(=O)c3ccccc3)c(C)oc2=O)cc1	-7	i	i	-0.27	i	i	.	.	.	.
COc1cc(C(=O)COC(=O)C2CCN(c3ccc(C(F)(F)F)cn3)CC2)ccc1OC(F)F	-17	i	6*	0.17	i	i	62*	0.48	115%*	62%*

Bioassay records (PubChem)
